pPAFAH FP inh: inhibitors of human plasma PAF acetylhydrolase (pPAFAH); recombinant pPAFAH, FP-rhodamine probe fluorescence polarization; Q13093; 330,000 tested, 1.5% active; inhibition, % at 3.39 µM;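 active means inhibition above the mean inhibition across the screen plus 3 SD, cut at about 25% in these data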;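 further: inhibitors block binding of the rhodamine activity-based probe so polarization drops; 0% = enzyme with DMSO and 100% = wells lacking pPAFAH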
Target sequence (Q13093 whole entry, looked up): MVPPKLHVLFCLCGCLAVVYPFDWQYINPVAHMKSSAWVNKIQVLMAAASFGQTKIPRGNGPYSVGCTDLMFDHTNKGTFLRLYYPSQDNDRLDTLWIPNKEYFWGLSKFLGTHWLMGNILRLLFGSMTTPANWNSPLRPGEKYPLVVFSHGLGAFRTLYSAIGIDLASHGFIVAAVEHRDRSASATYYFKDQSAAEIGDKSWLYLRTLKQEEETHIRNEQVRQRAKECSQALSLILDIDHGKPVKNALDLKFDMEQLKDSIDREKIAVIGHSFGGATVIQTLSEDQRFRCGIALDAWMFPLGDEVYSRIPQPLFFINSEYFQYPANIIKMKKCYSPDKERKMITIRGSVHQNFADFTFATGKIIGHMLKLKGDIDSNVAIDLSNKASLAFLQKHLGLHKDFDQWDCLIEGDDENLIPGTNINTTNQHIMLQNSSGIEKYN
PAFAH1B2 inh: inhibitors of human PAFAH1B2; P68402; recombinant PAFAH1B2, FP-rhodamine activity probe, fluorescence polarization; inhibition, % at 3.39 µM; 340,000 tested, 1.2% active; AID 492953;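 active means inhibition above the mean of all tested compounds plus 3 SD, cut at about 24% in these data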;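 further: 0% = enzyme with DMSO and 100% = wells lacking PAFAH1B2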
Target sequence (P68402 whole entry, looked up): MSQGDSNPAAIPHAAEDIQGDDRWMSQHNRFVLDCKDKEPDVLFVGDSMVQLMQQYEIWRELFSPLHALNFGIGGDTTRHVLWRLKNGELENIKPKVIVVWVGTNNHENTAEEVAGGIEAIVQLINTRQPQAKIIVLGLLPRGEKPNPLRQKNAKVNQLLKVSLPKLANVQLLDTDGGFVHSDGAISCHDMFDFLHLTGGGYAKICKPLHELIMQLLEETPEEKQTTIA
PAFAH1B3 inh: PAFAH1B3 (human) inhibition | Q15102 | recombinant PAFAH1B3, FP-rhodamine probe, fluorescence polarization | inhibition, % at 3.39 µM | 340,000 tested, 0.28% active | AID 492972;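 active means inhibition above the screen-wide average of all tested compounds plus 3 SD, cut at about 25% in these data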;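 further: 0% = enzyme with DMSO only and 100% = wells lacking PAFAH1B3 protein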
Apaf1 inhib: blocks human Apaf-1 apoptosome activity. O14727. reconstituted apoptosome caspase-3 activity, DEVD-Rh110 fluorescence. inhibition, % at 20 µM. 330,000 tested, 0.71% active; active means inhibition of at least 40% at 20 µM;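 further: plate controls were DMSO wells for no effect and DEVD-CHO caspase inhibitor wells for full effect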
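Assay system: Apoptosome proteins | Medium: pH 7.5 Hepes buffer with CHAPS, BSA, DTT | Also added: Cytochrome c and DEVD-Rh110 substrate | Times: 30 min plus 50 min, RT | Detection: Rhodamine 110 fluorescence at Ex 480/Em 540 nm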
PAFAH2 FP inh: inhibitors of human PAFAH2; Q99487; recombinant PAFAH2, FP-rhodamine activity probe, fluorescence polarization; inhibition, % at 3.39 µM; 340,000 tested, 0.99% active;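 active means inhibition above the mean over all tested compounds plus 3 SD, cut at about 30% in these data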;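 further: inhibitors block probe labeling of enzyme so polarization drops; 0% = enzyme with DMSO and 100% = wells lacking PAFAH2 protein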
pPAFAH confirm: pPAFAH (human) inhibition, confirmed; shares compounds with pPAFAH FP inh; recombinant pPAFAH, FP-Rh probe fluorescence polarization; inhibition, % at 3.39 µM; 2,300 tested, 72% active; AID 463230;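 active means mean inhibition of the triplicate above the hit cutoff set for the earlier primary screen, cut at about 25% in these data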;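 further: 0% = enzyme with DMSO and 100% = wells lacking pPAFAH enzyme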
* marks the source's active call; other numbers are inactive results; / = no result given. Most compounds without a hit are left out; they make up all but 3.1% or so of the library.

SMILES	pPAFAH FP inh	PAFAH1B2 inh	PAFAH1B3 inh	Apaf1 inhib	PAFAH2 FP inh	pPAFAH confirm
Cc1cccc(C(=O)NCCN(C)C)c1	0.4	1.2	-0.8	-9.6	3.5	/
COc1ccc(NC(=O)c2cccnc2)cc1	-2.3	-4.2	6.2	-10.4	3.0	/
N#CCCN(NC1=NS(=O)(=O)c2ccccc21)C(=O)c1ccccc1Br	49.5*	5.8	2.8	-2.6	-3.0	3.0
COc1ccc(S(=O)(=O)c2c(N)n(Cc3ccco3)c3nc4ccccc4nc23)cc1	36.1*	-1.9	6.6	32.7	18.6	9.5
CCN(CC)S(=O)(=O)c1cc(C(=O)OCC(=O)Nc2cccc(C)c2C)ccc1F	23.4	0.0	10.0	11.1	24.2	/
COc1ccccc1N1CCN(C(=O)CC(NC(=O)c2ccccc2Cl)c2ccccc2)CC1 (stereo not drawn)	/	2.3	-0.8	5.9	6.8	/
CCOc1ccc(Br)cc1S(=O)(=O)NCC(c1ccc(OC)cc1)N1CCOCC1 (stereo not drawn)	/	3.7	-2.4	/	13.1	/
CC(OC(=O)c1ccc(NC(=O)CC#N)cc1)C(=O)Nc1nc(-c2ccccc2)cs1 (stereo not drawn)	53.4*	-26.5	-41.9	20.4	-55.0	-18.4
COc1ccc(C2c3ccc4ccccc4c3Oc3ncn(CCN(C)C)c(=N)c32)cc1 (stereo not drawn)	-4.5	2.2	10.8	5.1	1.1	/
Cc1ccc(S(=O)(=O)/N=C2/NC(=O)/C(=C/c3cc([N+](=O)[O-])ccc3O)S2)cc1	41.4*	60.8*	43.8*	15.0	48.3*	62.6*
C/C(=C\C(=O)c1cccnc1)Nc1ccc(O)cc1	38.3*	0.2	2.9	5.5	-3.0	-3.9
COc1cccc(/C=N/Nc2ccc([N+](=O)[O-])cn2)c1O	47.6*	1.8	-2.7	5.5	5.2	12.1
COc1ccccc1-n1c(SCC(=O)Nc2ccccc2C)nc(O)cc1=O	81.1*	1.7	3.5	11.1	1.6	5.5
O=C(c1cc(Br)c(Br)s1)N1CCc2ccccc2C1	7.9	-2.9	-5.4	10.8	-1.5	/
COc1ccc(NC(=O)Cc2cccs2)c(OC)c1	4.0	2.1	5.6	4.6	2.5	/
CN1/C(=C\C=C2/C(=O)Oc3ccccc3C2=O)C(C)(C)c2ccccc21	34.7*	/	/	/	/	-59.8
Cc1cc(C(=O)N/N=C/c2ccc([N+](=O)[O-])o2)c(C)o1	41.6*	-1.2	8.3	16.5	1.2	6.7
Cc1nc2ccc(C(=O)N/N=C/c3ccccc3O)cc2[nH]1	3.3	5.6	6.4	4.4	10.6	/
CSc1nnc2c(n1)[nH]c1c(C)cccc12	6.2	-4.8	-6.9	5.8	0.1	/
COc1ccc(CC(=O)OCC(=O)Nc2ccc(Cl)c(S(=O)(=O)N(C)C)c2)cc1	15.7	10.1	11.0	-0.1	18.4	/
CC(C)(O)c1cc2ccc(C#Cc3ccsc3)cc2c(=O)o1	4.5	1.6	6.4	13.3	-4.6	/
O=C(O)c1ccc(N=Nc2c(O)ccc3ncccc23)cc1	39.1*	13.8	33.4*	17.5	6.4	55.7*
COc1cccc(OC)c1-c1nn2c(-c3cc(-c4ccccc4)n[nH]3)nnc2s1	37.2*	0.4	-2.0	53.1*	42.3*	45.9*
CCc1ccc(NC(=O)Nc2cc(C(=O)NCC3CCCO3)ccc2N2CC3CC(C2)c2cccc(=O)n2C3)cc1 (stereo not drawn)	87.4*	0.4	6.1	-5.6	17.7	93.5*
CCCOc1ccc(C(C)=O)cc1CSc1nc(O)cc(=O)[nH]1	34.7*	2.9	3.3	14.6	5.7	11.5
SMILES	pPAFAH FP inh	PAFAH1B2 inh	PAFAH1B3 inh	Apaf1 inhib	PAFAH2 FP inh	pPAFAH confirm
Cc1ccc(S(=O)(=O)Nc2cccc(-c3cn4ccsc4n3)c2)cc1	-0.2	6.1	2.3	0.0	-8.6	/
CC(CCC(C)C(C)(C)C)[C@@H]1CC[C@H]2C3C[C@H](OS(O)(=S)=S)[C@H]4C[C@H](OS(O)(=S)=S)[C@@H](OS(O)(=S)=S)C[C@]4(C)[C@H]3CC[C@]12C (stereo partly drawn) (tested in a mixture with another compound)	35.5*	-7.0	-18.0	86.8*	-33.2	23.4
CCN(CC)c1ccc(/C=N/NC(=O)c2cccc(S(=O)(=O)Nc3ccccc3OC)c2)c(O)c1	47.7*	15.2	17.6	-0.1	8.7	65.2*
Cc1ccc(S(=O)(=O)N/N=C/c2c(F)cccc2Cl)cc1	-5.3	-0.6	2.9	2.5	8.1	/
COc1ccc(/C=C2\C(=O)ON=C2c2ccccc2)cc1	-0.4	5.9	0.1	-0.6	7.3	/
COc1ccc(CNc2nc3ccccc3n2CCN2CCCCC2)cc1	4.7	0.2	6.8	9.1	-0.3	/
Nc1ccc(N=Nc2ccccc2)c(N)n1	1.8	-0.6	8.8	-5.4	0.7	/
CCOc1ccc(N=Nc2ccc(O)c3ncccc23)cc1	/	2.6	8.9	6.8	-5.5	/
CC1(C)CC(Cc2nc(=S)[nH][nH]2)C(=O)O1 (stereo not drawn)	3.3	1.9	2.1	-22.1	-5.5	/
N#CC1=C(N)n2c(s/c(=C\c3ccco3)c2=O)=C(C#N)C1c1ccco1 (stereo not drawn)	53.4*	3.1	8.4	15.5	14.8	5.7
CCOc1ccccc1CNC(=O)C(C)n1nc(C)c2c(C)n(-c3ccccc3)nc2c1=O (stereo not drawn)	58.1*	0.5	3.2	0.8	-1.1	-0.5
COc1ccc2c(c1)[C@H]1[C@H](CO2)[C@H](c2ccccc2)[C@]2(C)C(=O)N(Cc3ccc(C)cc3)CC(=O)N12	-2.0	-0.6	4.2	31.7	5.8	/
O=C1NC(=Nc2ccccc2Cl)S/C1=C\c1cc([N+](=O)[O-])ccc1O	40.8*	28.1*	60.7*	-8.9	44.2*	62.7*
Cc1noc(C)c1COc1ccccc1C(=O)NC(C)c1ccc(F)cc1 (stereo not drawn)	/	-2.2	5.2	/	1.8	/
O=C(NCc1ccco1)c1sc(=S)n2c1[nH]c(=O)c1ccccc12	47.0*	18.1	19.1	-11.4	29.5	61.0*
Nc1ccc(N2CCN(CCCCN3C(=O)C4CCCN4C3=O)CC2)cc1 (stereo not drawn)	70.0*	0.3	4.6	26.1	6.2	12.7
Nc1nc(-c2ccccc2)c(N=Nc2ccccc2Cl)s1	38.9*	5.1	15.8	28.3	4.8	52.7*
Cc1cc(C(=O)OCC(=O)NCCc2ccccc2)c2ccccc2n1	-1.3	1.8	0.7	-3.8	-8.0	/
O=C(/C=C/c1ccccc1)COC(=O)c1ccccc1	/	6.6	9.8	/	12.1	/
Cc1ccc(/C=c2\sc3nc(-c4ccccc4Br)nn3c2=O)o1	24.1	6.8	-1.6	5.4	13.1	/
Oc1ccc(N=Nc2ccccc2-c2nn[nH]n2)c(O)c1	82.7*	16.1	39.5*	12.1	40.5*	46.2*
O=C(Nc1nc(-c2ccco2)c(-c2ccco2)s1)c1c(F)cccc1Cl	48.2*	-0.1	8.1	4.7	23.9	16.0
Cc1csc(=Nc2ccc(S(=O)(=O)N3CCOCC3)cc2)n1Cc1ccco1	46.2*	2.8	6.9	9.2	-2.0	9.9

High-throughput results (PubChem)
